We go through three compounds from PMC8122083 (ACS infectious diseases, 2021).

Values after ≈ are worked out from the molar mass of the structure shown. Where two headings read alike, the source gives them in different places.

Data set [1] has as its system H. pylori ATCC 43504. Description: H. pylori IC50 dose response. Type of data set: cell-based. Particulars: for IC50: Helicobacter pylori.
Data set [2] relates to H. pylori SS1. Kind of data set: H. pylori IC50 dose response. The settings on record: for IC50: Helicobacter pylori, SS1, read-out: H. pylori SS1 pIC50 (converted). Format: cell-based.
A short description of data set [3]: Cytotoxicity assay. Particulars: human, FaDu cells. Type of data set: cell-based. The method, boiled down: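 FaDu cells, maintained per ATCC protocols, were seeded in EMEM with 10% FBS at 3 x 10^5 cells/ml and grown 24 h at 37°C, 5% CO2. Medium was replaced with two-fold serial dilutions of test compound in fresh medium for 72 h, then with FBS-free EMEM plus resazurin (final 0.15 mM) for 3-5 h. Fluorescence read at ex 540/em 590 nm. IC50 fitted from percent inhibition versus growth controls, converted to pIC50, and reported as mean ± S.E.M.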

Data set [4] deals with H. pylori. Kind of data set: H. pylori IC50 of high-throughput screening hits. Type of data set: cell-based. The settings on record: Helicobacter pylori, read-out: H. pylori IC50.
In data set [5] the test system is panel of representative Gram-negative and Gram-positive species, including commensals. Description: MIC against panel of representative Gram-negative and Gram-positive species. Format: cell-based.
The nature of data set [6]: Solubility. Format: physicochemical.
Data set [7] in a line: Mouse pharmacokinetics. Type of data set: in vivo, mice.
Data set [8] concerns H. pylori. Description: H. pylori murine infection model. Format: in vivo, mouse. Particulars: compared to metronidazole control.
In data set [9] the test system is H. pylori SS1. Description: ex vivo H. pylori infection model. Set-up: species or system mouse. The settings on record: 0.6 μg/mL (1.6μM), 24 hours.
Data set [10] deals with H. pylori. Particulars: cited from earlier work.
The mark [11] stands for this setting: ATCC43504, read-out: H. pylori ATCC 43504 pIC50 (converted).

For the compound `OCCCNc1ncnc2sc(-c3ccccc3)cc12` [Compound 1, 3-((6-phenylthieno[2,3-d]pyrimidin-4-yl)amino)propan-1-ol], the IC50 was 1580 nM in data set [1] (setting [11]), 1580 nM in [2] and 1550 nM in [4]. Further, in data set [3], the IC50 at 72 h is 126000 nM.
As usually defined, the MIC is the smallest concentration in the dilution series that meets the test's criterion for growth inhibition. Higher therefore signals a less susceptible organism. Usually solubility stands for how much of the substance goes into solution per volume. High values mean a readily soluble substance, low ones a poorly soluble substance. The term AUC denotes the area under the concentration-time curve, a measure of exposure. For `COc1ccc(C(CO)Nc2ncnc3sc(-c4ccccc4)cc23)cc1` (centres unmarked) [Compound 25, 2-(4-methoxyphenyl)-2-((6-phenylthieno[2,3-d]pyrimidin-4-yl)amino)ethan-1-ol], the “fold increase in potency” value in data set [1] (ATCC 43504 (stated for both strains), lead compounds relative to hits) is given as greater than 69 fold; in data set [2] (SS1 (stated for both strains), lead compounds relative to hits), greater than 69 fold. The IC50 in data set [1] (ATCC43504) was 21 nM; in [1] (setting [11]), 20 nM; in data set [2], 20 nM. In [3], this compound showed an IC50 at 72 h of 398000 nM. Besides, the MIC in data set [5] was no less than 16 µg/mL. The amount in solution in [6] (solubility) came to 1 µM (≈ 0.377 µg/mL). For the same compound, the “exposure upon oral dosing” value in data set [7] (mice, oral (PO), compared with IP) was “lower exposure”. The compound also had an area under the curve (AUC) in data set [7] (mouse, plasma, ip, 50 mg/kg) of 31900 ng·h/mL. Also, the “efficacy in H. pylori murine infection model” value in data set [8] (25 mg/kg (IP)), in data set [8] (50 mg/kg (IP)) and in data set [8] (50 mg/kg (PO)) was “did not show efficacy” throughout. For the same compound, the “effectiveness in ex vivo model” value in data set [9] is given as “highly effective”. Further, in data set [9] (10 samples), the “samples with colony counts below the limit of detection” value is reported as 6 of the 10.
With `CC[C@H]1OC(=O)[C@H](C)[C@@H](O[C@H]2C[C@@](C)(OC)[C@@H](O)[C@H](C)O2)[C@H](C)[C@@H](O[C@@H]2O[C@H](C)C[C@H](N(C)C)[C@H]2O)[C@](C)(OC)C[C@@H](C)C(=O)[C@H](C)[C@@H](O)[C@]1(C)O` [clarithromycin], the “H. pylori minimum inhibitory concentration (MIC)” value in [10] was 0.008 µg/mL.
